From ChEMBL document CHEMBL3271997, “Reactions of 2-acyloxyisobutyryl halides with nucleosides. 6. Synthesis and biological evaluation of some 3'-acyl derivatives of 2,2'-anhydro-1-(beta-D-arabinofuranosyl)cytosine hydrochloride” (J Med Chem, 1976)
pEC50: −log10 of the molar value. Calls of active or inactive are those of the source. The rule behind the calls is not given here.

How the values were obtained:
HeLa = assay: Cytotoxicity against human HeLa cells after 48 hrs by Coulter counting analysis; assay type: functional; conditions: read-out: ED50 (the source's name)
Method in brief: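 HeLa cells (10⁵) were grown for 2 days at 37° in MEM with 10% bovine serum. The medium was then replaced with fresh medium containing serial compound dilutions. After 48 h, cells were dispersed with 0.02% trypsin and 0.04% versene and counted on a Coulter counter. The result is expressed as ED50 in μg/ml.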

Herpesviridae sp. = assay: Antiviral activity against Herpes simplex virus HF infected in African green monkey BGM cells after 6 days by plaque reduction assay; assay type: functional; conditions: 144 h, read-out: ED50 (the source's name)
Method in brief: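 Quantitative plaque reduction assay. Confluent BGM monolayers were infected with 100-200 pfu of HSV (HF strain) and overlaid with 1.25% agar in MEM with 2.0% bovine serum containing graded compound concentrations. A second overlay with neutral red (1:20000) was added on day 4, and plaques were counted on day 6. ED50, the μM concentration giving 50% plaque reduction, was taken from a probability plot of % inhibition against concentration.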

Vaccinia virus = assay: Antiviral activity against Vaccinia virus IHD infected in African green monkey BGM cells after 6 days by plaque reduction assay; assay type: functional; conditions: Orthopoxvirus vaccinia, 144 h, read-out: ED50 (the source's name)
L1210 [1] = assay: Antitumor activity against mouse L1210 cells allografted in BDF1 mouse assessed as increase in life span at 200 mg/kg, ip administered as single dose 24 hrs post-implantation measured up to 30 days relative to control; assay type: functional; conditions: route intraperitoneal
Method in brief: (§1)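 BDF1 mice inoculated ip with 1-2 × 10⁵ L1210 cells; 24 h later a single ip dose given as solution or suspension in aqueous 0.9% NaCl, 0.4% polysorbate 80, 0.5% low-viscosity sodium carboxymethylcellulose, 0.9% benzyl alcohol. Mice held on normal diet for 30 days. Groups of eight to ten animals; percent increase in life span versus untreated infected controls, with 30-day survivors counted.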

L1210 [2] = assay: Antitumor activity against mouse L1210 cells allografted in BDF1 mouse assessed as survival at 200 mg/kg, ip administered as single dose 24 hrs post-implantation after 30 days; assay type: functional, organism-based; design: dose 200 mg/kg
Method in brief: (§2)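 BDF1 mice were inoculated ip with 1-2 × 10⁵ L1210 cells. After 24 h, one ip dose was given as a solution or suspension in aqueous 0.9% NaCl, 0.4% polysorbate 80, 0.5% low-viscosity Na carboxymethylcellulose and 0.9% benzyl alcohol. Mice were followed for 30 days, with 8-10 per group. The read-out is % increase in life span versus infected controls, plus the count of 30-day survivors.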

L1210 [3] = assay: Antitumor activity against mouse L1210 cells allografted in BDF1 mouse assessed as survival at 1000 mg/kg, ip administered as single dose 24 hrs post-implantation after 30 days; assay type: functional, organism-based; design: dose 1000 mg/kg; method in brief: as §2
L1210 [4] = assay: Antitumor activity against mouse L1210 cells allografted in BDF1 mouse assessed as increase in life span at 1000 mg/kg, ip administered as single dose 24 hrs post-implantation measured up to 30 days relative to control; assay type: functional; conditions: route intraperitoneal; method in brief: as §1
Mus musculus [5] = assay: Toxicity in BDF1 mouse allografted with mouse L1210 cells assessed as reduction in average life span at 500 mg/kg, ip administered as single dose 24 hrs post-implantation measured up to 30 days relative to control; assay type: organism-based; design: dose 500 mg/kg, route intraperitoneal; conditions: in vivo; method in brief: as §2
Mus musculus [6] = assay: Toxicity in BDF1 mouse allografted with mouse L1210 cells assessed as reduction in survival at 1000 mg/kg, ip administered as single dose 24 hrs post-implantation measured up to 30 days relative to control; assay type: organism-based; design: dose 1000 mg/kg, route intraperitoneal; conditions: in vivo; method in brief: as §1
Mus musculus [7] = assay: Toxicity in BDF1 mouse allografted with mouse L1210 cells assessed as reduction in survival at 500 mg/kg, ip administered as single dose 24 hrs post-implantation measured up to 30 days relative to control; assay type: organism-based; design: dose 500 mg/kg, route intraperitoneal; conditions: in vivo; method in brief: as §1
Mus musculus [8] = assay: Toxicity in BDF1 mouse allografted with mouse L1210 cells assessed as reduction in average life span at 1000 mg/kg, ip administered as single dose 24 hrs post-implantation measured up to 30 days relative to control; assay type: organism-based; design: dose 1000 mg/kg, route intraperitoneal; conditions: in vivo; method in brief: as §2
[9] = Half life in human; assay type: ADME, organism-based; conditions: in vivo
L1210 [10] = assay: Antitumor activity against mouse L1210 cells allografted in BDF1 mouse assessed as increase in life span at 500 mg/kg, sc administered 10 days prior to infection relative to control; assay type: functional; conditions: route subcutaneous
Method in brief: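 Single subcutaneous dose given 10 days before infection of mice with L1210 cells; activity expressed as percent increase in life span relative to untreated controls.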

Mus musculus [11] = assay: Toxicity in BDF1 mouse allografted with mouse L1210 cells assessed as reduction in survival at 200 mg/kg, ip administered as single dose 24 hrs post-implantation measured up to 30 days relative to control; assay type: organism-based; design: dose 200 mg/kg, route intraperitoneal; conditions: in vivo; method in brief: as §1
Mus musculus [12] = assay: Toxicity in BDF1 mouse allografted with mouse L1210 cells assessed as reduction in average life span at 200 mg/kg, ip administered as single dose 24 hrs post-implantation measured up to 30 days relative to control; assay type: organism-based; design: dose 200 mg/kg, route intraperitoneal; conditions: in vivo; method in brief: as §2
L1210 [13] = assay: Antitumor activity against mouse L1210 cells allografted in BDF1 mouse assessed as increase in life span at 2000 mg/kg, ip administered as single dose 24 hrs post-implantation measured up to 30 days relative to control; assay type: functional; conditions: route intraperitoneal; method in brief: as §1
[14] = tested on: unidentified influenza virus; assay: Antiviral activity against Influenza virus […] infected in monkey LLC-MK2 cells after 5 days by pulp disk diffusion assay; assay type: functional, organism-based
Method in brief: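 Pulp disk diffusion screen: LLCMK2 cells infected with 200 pfu influenza Ao/WSN in presence of trypsin; filter paper disk loaded with 50 μg compound; antiviral activity read as diameter of plaque-inhibition zone on day 5.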

BGM = assay: Antiviral activity against Poliovirus type 1 Mahoney infected in African green monkey BGM cells after 5 days by pulp disk diffusion assay; assay type: functional, cell-based; conditions: Human poliovirus 1 Mahoney
Method in brief: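 Pulp disk diffusion screen: BGM African green monkey kidney cells infected with 200 pfu Mahoney type I poliovirus; filter paper disk loaded with 50 μg compound; antiviral activity read as diameter of plaque-inhibition zone on day 5.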

L1210 [15] = assay: Antitumor activity against mouse L1210 cells allografted in BDF1 mouse assessed as survival at 500 mg/kg, ip administered as single dose 24 hrs post-implantation after 30 days; assay type: functional, organism-based; design: dose 500 mg/kg; method in brief: as §2
Mus musculus [16] = assay: Toxicity in BDF1 mouse allografted with mouse L1210 cells at 3000 mg/kg, ip; assay type: organism-based; design: dose 3000 mg/kg, route intraperitoneal; conditions: in vivo; method in brief: as §2
Measles morbillivirus = assay: Antiviral activity against Measles virus infected in African green monkey BGM cells after 5 days by pulp disk diffusion assay; assay type: functional, organism-based
Method in brief: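 Preliminary pulp disk diffusion screen. BGM cells were infected with 200 pfu of measles virus. A filter paper disk impregnated with 50 μg of compound was applied. Activity was scored as the diameter of the zone of plaque inhibition on day 5.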

Row | SMILES | EC50 (HeLa) | pEC50 (Herpesviridae sp.) | pEC50 (Vaccinia virus) | ILS at 200 mg/kg (L1210 [1]) | Activity (L1210 [2]) | other results
1 | CCCCCCCCC(=O)O[C@H]1[C@@H]2Oc3nc(=N)ccn3[C@@H]2O[C@@H]1CO.Cl | 0.05 µg/mL | 6.40 | 6.54 | 33% | inactive | –
2 | CCCCCCCC/C=C/CCCCCCCC(=O)O[C@H]1[C@@H]2Oc3nc(=N)ccn3[C@@H]2O[C@@H]1CO.Cl | 0.09 µg/mL | 5.72 | 6.05 | > 162% | – | –
3 | CC(=O)O[C@H]1[C@@H]2Oc3nc(=N)ccn3[C@@H]2O[C@@H]1CO.Cl | 0.18 µg/mL | 5.65 | 6.14 | 37% | inactive | Activity (L1210 [3]): inactive; ILS at 1000 mg/kg (L1210 [4]): 87%
4 | CCCCCCCCCCCCCCCCCC(=O)O[C@H]1[C@@H]2Oc3nc(=N)ccn3[C@@H]2O[C@@H]1CO.Cl | 0.22 µg/mL | 5.26 | 5.80 | 115% | inactive | Activity (L1210 [3]): Active; ILS at 1000 mg/kg (L1210 [4]): > 257%
5 | Cl.N=c1ccn2c(n1)O[C@H]1[C@H](OC(=O)Cc3ccccc3)[C@@H](CO)O[C@H]12 | 0.07 µg/mL | 6.25 | 6.25 | 33% | inactive | –
6 | Cl.N=c1ccn2c(n1)O[C@H]1[C@H](OC(=O)c3ccccc3)[C@@H](CO)O[C@H]12 | 0.2 µg/mL | 5.09 | 5.23 | 17% | inactive | –
7 | CCCCCCCCCCCCCCCCCCCC(=O)O[C@H]1[C@@H]2Oc3nc(=N)ccn3[C@@H]2O[C@@H]1CO.Cl | 0.22 µg/mL | < 4.52 | < 4.52 | > 281% | – | Activity (L1210 [3]): Active; ILS at 1000 mg/kg (L1210 [4]): > 266%
8 | CC(C)C(=O)O[C@H]1[C@@H]2Oc3nc(=N)ccn3[C@@H]2O[C@@H]1CO.Cl | 0.2 µg/mL | 5.06 | 5.81 | 22% | inactive | –
9 | CCCCCCCC(=O)O[C@H]1[C@@H]2Oc3nc(=N)ccn3[C@@H]2O[C@@H]1CO.Cl | 0.1 µg/mL | 6.14 | 6.72 | 34% | – | ILS (Mus musculus [5]): -93%; Activity (Mus musculus [6]): Toxic; Activity (Mus musculus [7]): Toxic; ILS (Mus musculus [8]): -100%
10 | CCCCCCCC/C=C\CCCCCCCCCCCC(=O)O[C@H]1[C@@H]2Oc3nc(=N)ccn3[C@@H]2O[C@@H]1CO.Cl | 0.18 µg/mL | < 4.52 | 4.52 | > 269% | – | –
11 | CCCC(=O)O[C@H]1[C@@H]2Oc3nc(=N)ccn3[C@@H]2O[C@@H]1CO.Cl | 0.12 µg/mL | 5.69 | 6.23 | 30% | inactive | –
12 | Nc1ccn([C@@H]2O[C@H](CO)[C@@H](O)[C@@H]2O)c(=O)n1 [CYTARABINE] | – | – | – | – | – | half-life [9]: 12 min
13 | C=CCCCCCCCCC(=O)O[C@H]1[C@@H]2Oc3nc(=N)ccn3[C@@H]2O[C@@H]1CO.Cl | 0.05 µg/mL | 5.92 | 6.29 | 38% | inactive | –
14 | CCC(=O)O[C@H]1[C@@H]2Oc3nc(=N)ccn3[C@@H]2O[C@@H]1CO.Cl | 0.1 µg/mL | 5.59 | 6.22 | 29% | inactive | –
15 | CCCCCCCC/C=C\CCCCCCCC(=O)O[C@H]1[C@@H]2Oc3nc(=N)ccn3[C@@H]2O[C@@H]1CO.Cl | 0.08 µg/mL | 5.92 | 6.17 | 72% | inactive | –
16 | CCCCCCCCCCCCCCCCCCCCCC(=O)O[C@H]1[C@@H]2Oc3nc(=N)ccn3[C@@H]2O[C@@H]1CO.Cl | 0.38 µg/mL | < 4.52 | 4.73 | > 169% | – | ILS at 1000 mg/kg (L1210 [4]): > 240%
17 | CCCCCCCCCCCCCCCC(=O)O[C@H]1[C@@H]2Oc3nc(=N)ccn3[C@@H]2O[C@@H]1CO.Cl | 0.2 µg/mL | 5.26 | 5.92 | > 191% | – | Activity (Mus musculus [6]): Toxic; ILS (Mus musculus [8]): -20%
18 | CCCCCCCCCCCC(=O)O[C@H]1[C@@H]2Oc3nc(=N)ccn3[C@@H]2O[C@@H]1CO.Cl | 0.1 µg/mL | 6.19 | 6.19 | 40% | inactive | –
19 | CCCCCC(=O)O[C@H]1[C@@H]2Oc3nc(=N)ccn3[C@@H]2O[C@@H]1CO.Cl | 0.1 µg/mL | 5.81 | 6.64 | 40% | inactive | –
20 | CCCCCCCCCC(=O)O[C@H]1[C@@H]2Oc3nc(=N)ccn3[C@@H]2O[C@@H]1CO.Cl | 0.2 µg/mL | 5.98 | 6.82 | 35% | inactive | –
21 | CCCCCCCCCCCCCC(=O)O[C@H]1[C@@H]2Oc3nc(=N)ccn3[C@@H]2O[C@@H]1CO.Cl | 0.2 µg/mL | 5.87 | 6.47 | 100% | inactive | Activity (L1210 [3]): Active; ILS at 500 mg/kg (L1210 [10]): 64%; ILS at 1000 mg/kg (L1210 [4]): > 280%
22 | CCCCCCC/C=C/C(=O)O[C@H]1[C@@H]2Oc3nc(=N)ccn3[C@@H]2O[C@@H]1CO.Cl | 0.06 µg/mL | 6.68 | 6.82 | – | – | Activity (Mus musculus [11]): Toxic; ILS (Mus musculus [12]): -83%
23 | CCCCCCCCCCC(=O)O[C@H]1[C@@H]2Oc3nc(=N)ccn3[C@@H]2O[C@@H]1CO.Cl | 0.06 µg/mL | 6.34 | 6.72 | 87% | inactive | –
24 | Cl.N=c1ccn2c(n1)O[C@H]1[C@H](O)[C@@H](CO)O[C@H]12 [ANCITABINE HYDROCHLORIDE] | 0.05 µg/mL | 6.15 | 6.39 | 25% | inactive | ILS at 2000 mg/kg (L1210 [13]): > 151%; Activity [14]: inactive; Activity (L1210 [3]): inactive; Activity (BGM): inactive; Activity (L1210 [15]): inactive; Activity (Mus musculus [16]): Toxic; Activity (Measles morbillivirus): inactive; ILS at 1000 mg/kg (L1210 [4]): 89%
